High-throughput results from PubChem.
KCNQ1 inh – inhibitors of human KCNQ1 channel, primary screen, cell-based, thallium flux, high-throughput | Potassium voltage-gated channel subfamily KQT member 1 (Homo sapiens), P51787 | CHO-K1 KCNQ1, FluxOR thallium flux fluorescence; active compounds read high | B-score at 10 µM | hit rate 1.3% among 310,000 | AID 2642, 2010;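 active = compounds whose thallium flux B-score, printed positive for inhibition, exceeds three library SD while starting fluorescence stays within three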;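 note: channel opened by potassium depolarization with thallium stimulus after 20 min compound exposure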
KCNK3 block – human KCNK3 channel inhibitors, primary screen, CHO cells, FluxOR thallium flux, B-score | Potassium channel subfamily K member 3 (Homo sapiens), O14649 | FluxOR fluorescence; active compounds read low | B-score at 10 µM | hit rate 0.84% among 340,000;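 active = B-score under library mean minus 4 SD, starting fluorescence ratio at most library mean plus 5 SD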;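 note: more negative B-score means stronger inhibition of thallium flux through KCNK3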
hERG rescue – hERG rescue from dofetilide block, primary screen, cell-based, CHO-hERG, FluxOR thallium flux, dofetilide IC70; dofetilide IC70 present; Voltage-gated inwardly rectifying potassium channel KCNH2 (Homo sapiens), Q12809; hit rate 0.51% among 310,000; activation (rescue from dofetilide block), less the hit threshold, % at 10 µM; AID 1511, 2009;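 active = activation above the mean of controls blocked by dofetilide plus 5 SD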;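 note: thallium influx through hERG after potassium depolarization seen as dye fluorescence rise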
KCNQ1 act – potentiators or activators of KCNQ1 channel, primary screen, cell-based, thallium flux, high-throughput | Potassium voltage-gated channel subfamily KQT member 1 (Homo sapiens), P51787 | CHO-K1 KCNQ1, thallium flux FluxOR fluorescence; active compounds read high | B-score at 10 µM | hit rate 0.35% among 310,000 | AID 2648, 2010;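 active = fluorescence ratio B-score, a plate-corrected score, at least three library SD, with initial intensity B-score within 5 SD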
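Assay system: stable KCNQ1 CHO-K1 line; medium: assay buffer, equal DMSO in all wells; timing: 90 min dye loading and 20 min compound exposure, both at room temperature; technique: kinetic FluxOR thallium fluorescence, 10-s 1-Hz baseline, 110-s post-stimulus read; read-out basis: B score of baseline-normalized fluorescence ratio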
KCNK9 inh – KCNK9 potassium channel inhibitors, primary screen, HEK293 cells, thallium flux; FluxOR thallium flux fluorescence; active compounds read low; B-score at 10 µM; hit rate 1.2% among 310,000;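 active = ratio B-score over 3 SD below the library mean, with starting fluorescence within 5 SD of its mean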;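 note: negative B-score means less thallium flux so channel inhibition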
* hit, by the source's call; i = inactive; . = not tested or not shown; ! = a repeat was not active. Most compounds without a hit are left out; they make up all but 3.1% or so of the library.

SMILES | KCNQ1 inh | KCNK3 block | hERG rescue | KCNQ1 act | KCNK9 inh
Cc1ccc2c(c1)N(C(=O)CCC(=O)NCc1ccccn1)CC(C)O2 (stereo unspecified) | i | i | -7 | i | i
Cc1cccc(OCc2n[nH]c(=S)n2C2CCCCC2)c1 | i | i | -2 | 8* | i
C/C(=N\OCC(=O)Nc1ccc(OC(F)(F)F)cc1)c1ccc2c(c1)OCCO2 | i | i | -6 | 10* | i
OC(CNCc1ccc(Cl)cc1)(c1ccccc1)c1ccc(F)cc1 (stereo unspecified) | i | i | -18 | i | -7.6*
CCOC(=O)c1c(NC(C)=O)sc2c1CCC(C=NCCCN(CC)CC)=C2Sc1ccccc1 | i | -9.6* | -8 | i | -7.2*
O=C(Oc1ccc2c(=O)c(Oc3ccc4ccccc4c3)coc2c1)c1cncc(Br)c1 | i | i | 11* | i | i
CCOC(=O)C1=C(Nc2ccccc2)CC(C)(O)C(C(=O)OCC)C1c1ccc(Cl)cc1 (stereo unspecified) | . | -9.9*! | . | . | .
COc1ccc(-c2nnc(Nc3nc4c(OC)cccc4s3)o2)c(OC)c1 | i | i | 2 | i | i
O=C(NC(=S)Nc1ccc(Cc2ccncc2)cc1)c1ccccc1 | i | i | -4 | i | i
O=[N+]([O-])c1ccc(NN=Cc2cc(Br)ccc2O)nc1 | . | i | . | . | .
CCN1CCN(CCCNC(=O)c2ccc(/C=C3/Oc4ccccc4N(Cc4cccc(C)c4)C3=O)cc2)CC1 | 7* | i | -14 | i | i
O=C(/C=C/c1ccc([N+](=O)[O-])cc1)/C=C/c1ccco1 | 8* | i | -5 | i | i
CCOc1ccc(C=NC23CN4CN(CN(C4)C2)C3)cc1 | i | i | 12* | i | i
COc1cccc2cc(C(C)OC(=O)Nc3ccc(C)cc3)oc12 (stereo unspecified) | i | i | -12 | i | i
CCn1c(COc2cccc3ccccc23)nnc1SCC(=O)OC1CCCCC1 | 10* | i | -32 | i | i
O=C(Nc1ccccc1)N(O)c1ccc(Cl)cc1 | 6* | i | -9 | i | i
COc1ccc(/C=N/N(Cc2ccccc2)c2ccccc2)cc1O | 6* | i | -19 | i | i
CC(=O)Nc1ccc2c(c1)C(N1CC3CCC(CC3)C1)c1ccccc1-2 (stereo unspecified) | . | -10* | . | . | .
CCC(C)(C)n1nnnc1C(c1ccc(C)cc1)N(Cc1ccco1)Cc1cccs1 (stereo unspecified) | i | i | -3 | i | -6.9*
CC[C@]1(C(=O)OC)[C@H]2C(=O)N(C)C(=O)[C@H]2[C@H]2CN=C(SCc3ccc(C(=O)OC)cc3)N21 | . | i | . | . | .
CCN(C(=O)CC(C)C)c1nnc(Cn2nnc3ccccc32)s1 | i | i | -12 | i | i
C=CCCCCCCCC(=O)OC | i | i | -5 | i | i
O=C(OCC(=O)N1CCCc2ccccc21)c1cccc(S(=O)(=O)N2CCOCC2)c1 | i | i | -8 | i | i
COCCN(C(=O)c1ccccc1Oc1ccccc1)c1c(N)n(CC(C)C)c(=O)[nH]c1=O | . | i | . | . | .
O=C1CN(c2ccccc2)C(=S)N1C(=O)c1ccc(Br)cc1 | i | i | -1 | i | i
SMILES | KCNQ1 inh | KCNK3 block | hERG rescue | KCNQ1 act | KCNK9 inh
Cc1cccc(CSCCNC(=O)CN2C(=O)c3ccccc3S2(=O)=O)c1 | i | i | -5 | i | i
CCOC(=O)CN1C(c2ccccc2O)Nc2ccc(Br)cc2C1c1ccccc1 (stereo unspecified) | i | i | -7 | i | -7.4*
C/C(=N\OCc1nc2ccccc2c(=O)n1/N=C/c1cc(C)cc([N+](=O)[O-])c1O)c1ccccc1 | 9* | i | -16 | i | i
CCOC(=O)c1sc(NC(=O)c2ccncc2)c(C#N)c1C | i | i | -10 | i | i
O=C(COC(=O)/C=C/c1ccccc1)NC(=O)NCc1ccccc1 | . | i | . | . | .
COc1cc(OC)cc(-c2nnc(Nc3nc4c(F)cccc4s3)o2)c1 | i | i | 5.9* | 22* | i
COC(=O)CNC(=O)C1CCC(CNS(=O)(=O)c2cccc3nsnc23)CC1 (stereo unspecified) | i | i | -9 | i | i
CCOCCCNC(=O)/C(C#N)=C/c1ccc([N+](=O)[O-])o1 | 6* | i | -11 | i | i
CC(C)N=c1cc2n(-c3ccc(Cl)cc3)c3ccccc3nc-2cc1Nc1ccc(Cl)cc1 | 17* | i | -22 | i | -10*
COCC(C)n1c(C)cc(C(=O)COC(=O)c2cccn2C)c1C (stereo unspecified) | . | i | . | . | .
COCC(C)n1c(SCC(=O)N2CC(=O)Nc3ccccc32)nc2ccccc2c1=O (stereo unspecified) | . | i | . | . | .
C=C(C)COc1ccc(-c2[nH]ncc2Oc2ccccc2OC)c(O)c1 | i | i | -8 | i | i
CC(OC(=O)c1ccc(S(=O)(=O)NCc2ccco2)cc1)C(=O)Nc1ccccc1 (stereo unspecified) | . | i | . | . | .
CCOC(=O)C1=C(C)N(C[C@@H]2CC[C@@H](Cc3ccc(-c4ccccc4)cc3)O2)C(=O)NC1c1ccc(Cl)cc1 (stereo partly specified) | . | i | . | . | .
CC(C)(C)c1ccc(C(=O)NC(=S)NNC(=O)c2cccs2)cc1 | i | i | -9 | 12* | i
Cc1[nH]c2ccccc2c1C(=O)COc1ccccc1F | i | i | -12 | i | i
COc1ccc(-c2nn(-c3ccccc3)cc2C(=O)NC(=S)NNC(=O)c2ccncc2)cc1 | i | i | 17* | i | i
CN(CC(=O)Nc1cccc(F)c1)CC(=O)Nc1cccc(S(=O)(=O)N(C)c2ccccc2)c1 | . | -9.3* | . | . | .
CC(C)C(=O)N1CCN(c2c(Cl)cccc2[N+](=O)[O-])CC1 | i | i | -8 | i | i
O=[N+]([O-])c1cc(-c2nnc(Nc3ccccc3)c3ccccc23)ccc1N1CCOCC1 | i | i | -3 | i | i
O=C1c2nc3cc(-c4ccco4)[nH]n3c(=O)c2CN1Cc1ccccc1 | i | i | 5.0* | i | i
COc1ccc(CCNC(=O)c2cc(C(=O)c3cc(Cl)ccc3O)cn(CCc3ccc(OC)cc3)c2=O)cc1 | 8* | i | -22 | i | i
C[C@H]1NC(=O)[C@@]2(C)[C@H](c3ccccc3)[C@H]3COc4ccccc4[C@@H]3N2C1=O | . | i | . | . | .
COc1ccc2oc(C(=O)Nc3nccs3)c(C)c2c1 | i | i | -12 | i | -7.9*
CCOc1ccc(NC(=O)C2CCCN(c3c(CC)c(C)nc4ncnn34)C2)cc1 (stereo unspecified) | i | i | -4 | i | i
